Tested on: MS2 coat protein
Test: apparent Kd, MS2 coat protein; higher = weaker binding; RNA-MaP array; FMN 200 µM where present
In short: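 Green signal was scaled to red-channel RNA signal and control-cluster median Fmax, and the apparent Kd was taken as the median of filtered per-cluster binding-curve fits. The binding series used SNAP-549-labelled MS2 coat protein from 0.7 or 1.5 nM, doubling to 3 µM, on designs transcribed by stalled E. coli RNA polymerase on Illumina sequencing-chip clusters. Each series ran without and then with constant ligand in 100 mM Tris-HCl pH 7.5, 80 mM KCl, 4 mM MgCl2, BSA, DTT, yeast tRNA and Tween-20.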

[1] = designed as: ON switch for flavin mononucleotide, no ligand
[2] = ligand present: flavin mononucleotide, designed as: ON switch for flavin mononucleotide
[3] = designed as: OFF switch for flavin mononucleotide, no ligand
[4] = ligand present: flavin mononucleotide, designed as: OFF switch for flavin mononucleotide

Row | Sequence | apparent Kd [1] | apparent Kd [2] | apparent Kd [3] | apparent Kd [4]
1 | AAAACGGCGCAUCCCGCGCCAACUACAGAAGGCCAACAUGAGGAUCACCCAUGUACAAACUAGAUGGAGGAUAUGUAGGUUCUA | 5.18 nM | 4.2 nM |  | 
2 | UAUAUAAUAAGAGCUGGAAACUCAACAUGAGGAUCACCCAUGUAGGAUAUCAGCACGAUAAGUGCUGAGAAGGACAACCAGCUC |  |  | 19.9 nM | 23.3 nM
3 | GGAGCCGGCCUAGGAUAUUUCAUAACAAAACAUGAGGAUCACCCAUGUAGGCCAGAAGGCCUUGGGAAGAAGGAGGUCGGCUCC | 29.6 nM | 11.7 nM |  | 
4 | GCGUGGUUCUAGAAGGUGCUAGCGAUAAGCUAGCAAGGAUAUAGACAUGAGGAUCACCCAUGUCUUAAUGAAAUGGACACACGC |  |  | 5.3 nM | 4.85 nM
5 | UAGGUUUGUAGUUACAUCCCUACACAGGAUAUGGGUAGUUACAUGAGGAUCACCCAUGUUCGAACUCAGAAGGGUGGAUCGUUA | 170 nM | 13.8 nM |  | 
6 | AAGUUGGUAGGAUAUACGUGCAAUUGGUGUGUCCGGAAAAAACAUGAGGAUCACCCAUGUAGAAGGACCAAAAA |  |  | 49.3 nM | 57.5 nM
7 | GGGUGCAUCGGAGGAUAUCAUGUAAAUACAUGAGGAUCACCCAUGUCGAUGGAGACAUCGGAGAUUGAGAAGGCCGAUGUACCG | 172 nM | 8.99 nM |  | 
8 | AUCCACCGCACGGACACGUCGAGUCAGGAUAUACAUGAGGAUCACCCAUGUGAAGGCCGGCUCAUGUAGAAGGGACAGGCGUUG |  |  | 10.4 nM | 22.5 nM
9 | GUCAGCUUGUGAGGAUAUACAACACUGCUUCGGCAGUGUAUUAAGAUCACAUGAGGAUCACCCAUGUAGAAGGCACGAGCUGAU |  |  | 14 nM | 257 nM
10 | CUUCGACAUGAGGAUCACCCAUGUCAGGAUAUUGUGUAUCGGGUUUUUUACGGUAAGGCAAGAAGGGAUGUGUG |  |  | 33 nM | 30.2 nM
11 | UUAUUAUGUGUAGGAUAUGCAUAUCAUUAUUAUGCAGAAGGACAUGAGGAUCACCCAUGUAUAUUAUUAUUAUAUAUUAUAUAU |  |  | 15.3 nM | 16.6 nM
12 | GCUAGAUUUGCAGGAUAUUGUAAUUUAUUAUUUCAAGAAGGGCAUUACAUGAGGAUCACCCAUGUCAUCCUAUGGUUUACUAGC |  |  | 9.57 nM | 23.1 nM
13 | GCCAUCACAUGAGGAUAUGCUCCCGUUUCGGGAGCAGAAGGCGUGUCAUAAGACAUGAGGAUCACCCAUGUAGCUAAGAUGGCA | 321 nM | 12.6 nM |  | 
14 | UAGAAGUCAGGAUAUGCUGCUCGUCACUUGCGUGAUGAGUAGCAGAAGGGACAUGAGGAUCACCCAUGUAAAGA |  |  | 57.4 nM | 79.9 nM
15 | GACUGCCGAGGAUAUACAUGAGGAUCACCCAUGUGCUUCAGUAUCGAAAGAUGCAUGGGUAGAAGGCGGUAGUC |  |  | 391 nM | 284 nM
16 | UUAAAUCAUGUAGGAUAUGCAUGGCGAAGCUACGCAGAAGGACAUGAGGAUCACCCAUGUUAUAGCGACCCAGUUCGGUUGCAA |  |  | 94.3 nM | 230 nM
17 | AUGCUUCACACAGGAUAUACAUGAGGAUCACCCAUGUGUCCUCCGUAGCUGACACGAGCUACGCGGUAGAAGGGUGUGAAGCAU |  |  | 91 nM | 698 nM
18 | GUUUCGUGAGGAUAUGUGGCUUCGAUCGUGCGAAAAAGGCUACAGAAGGCACAUGAGGAUCACCCAUGUUCCUC |  |  | 119 nM | 568 nM
19 | ACAAGAUCAGGAUAUACAUGAGGAUCACCCAUGUAUAUAAAAAAAGGGCUUUCUACAUGUAGAAGGGAUCUUGU |  |  | 29.9 nM | 37 nM
20 | GUGGUCAGACAUGAGGAUCACCCAUGUGGAAUAAAUAAGGCAUAGGAUAUGAAAUAUAGGAUAUAUCAGAAGGAUGGGUUGGUG | 164 nM | 191 nM |  | 
21 | ACGACGAAAGUCGAACGAUGUAGCAGAAGGACAUGAGGAUCACCCAUGUCAGCUGUGCAAAACAUGUAGGAUAUGCUACAUCGA |  |  | 6.14 nM | 11.3 nM
22 | GGCGGGCACACUGGCCGCUGAAGGAGAAGGCAGUGCACAUGAGGAUCACCCAUGUCGCGUGUGCCUGAGGAUAUCCGUAAAACG |  |  | 9.38 nM | 71.4 nM
23 | UCACUCAAGUUAGGAUAUGGAUCGGAAAACGAUCCAGAAGGAACAUGGGAACAUGAGGAUCACCCAUGUUCCAGAAACGAGUGA | 413 nM | 155 nM |  | 

Source: the EternaBench riboswitch data
